Reference: ChEMBL document CHEMBL1129565, “Selective inhibitors of monoamine oxidase. 3. Structure-activity relationship of tricyclics bearing imidazoline, oxadiazole, or tetrazole groups” (J Med Chem, 1996)

Tests used:
[1] = target: T1, Amine oxidase [flavin-containing] A (Rattus norvegicus, UniProt P21396); experiment: Inhibitory concentration against rat brain mitochondrial monoamine oxidase A
T1 sequence (P21396 whole entry): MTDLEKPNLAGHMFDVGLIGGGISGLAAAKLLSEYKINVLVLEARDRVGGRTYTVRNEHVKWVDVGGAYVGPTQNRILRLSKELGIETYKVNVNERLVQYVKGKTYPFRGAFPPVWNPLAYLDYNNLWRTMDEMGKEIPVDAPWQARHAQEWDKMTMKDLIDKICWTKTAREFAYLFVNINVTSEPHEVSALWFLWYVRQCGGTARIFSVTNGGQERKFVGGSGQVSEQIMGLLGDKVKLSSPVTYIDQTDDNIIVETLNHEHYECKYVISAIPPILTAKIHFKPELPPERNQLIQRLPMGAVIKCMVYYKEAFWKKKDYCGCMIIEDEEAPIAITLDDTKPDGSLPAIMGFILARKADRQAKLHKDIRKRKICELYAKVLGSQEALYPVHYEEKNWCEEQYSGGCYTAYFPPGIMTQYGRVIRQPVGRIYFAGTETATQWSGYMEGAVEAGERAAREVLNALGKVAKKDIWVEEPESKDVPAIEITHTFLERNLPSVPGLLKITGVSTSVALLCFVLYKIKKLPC
Procedure, shortened: (§1)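 Rat brain mitochondrial MAO extract preincubated with inhibitor 15 min at 37 °C in 50 mM potassium phosphate pH 7.4. [3H]serotonin added at 0.2 μM final, then 20 min incubation. Pargyline 2 mM blanks. Stopped with HCl, products extracted into ethyl acetate/toluene and counted radiometrically. Triplicates; IC50 from mean % inhibition vs log concentration.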

[2] = target: T1, Amine oxidase [flavin-containing] A; experiment: Inhibition of the enzyme Monoamine oxidase A which was not completely reverserved after 24 hr of dialysis
Procedure, shortened: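 Reversibility: MAO extract preincubated with or without inhibitor 15 min at 37 °C, in duplicate, then dialysed 24 h at 4 °C with shaking against 0.1 M potassium phosphate pH 7.4, 5% sucrose, 1 mM dithiothreitol, buffer changed ca. 3 and 19 h. Undialysed portions held at 4 °C; both assayed together for MAO activity.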

[3] = target: T2, Amine oxidase [flavin-containing] B (Rattus norvegicus, UniProt P19643); experiment: Inhibitory activity against rat brain mitochondrial Monoamine oxidase B
T2 sequence (P19643 whole entry): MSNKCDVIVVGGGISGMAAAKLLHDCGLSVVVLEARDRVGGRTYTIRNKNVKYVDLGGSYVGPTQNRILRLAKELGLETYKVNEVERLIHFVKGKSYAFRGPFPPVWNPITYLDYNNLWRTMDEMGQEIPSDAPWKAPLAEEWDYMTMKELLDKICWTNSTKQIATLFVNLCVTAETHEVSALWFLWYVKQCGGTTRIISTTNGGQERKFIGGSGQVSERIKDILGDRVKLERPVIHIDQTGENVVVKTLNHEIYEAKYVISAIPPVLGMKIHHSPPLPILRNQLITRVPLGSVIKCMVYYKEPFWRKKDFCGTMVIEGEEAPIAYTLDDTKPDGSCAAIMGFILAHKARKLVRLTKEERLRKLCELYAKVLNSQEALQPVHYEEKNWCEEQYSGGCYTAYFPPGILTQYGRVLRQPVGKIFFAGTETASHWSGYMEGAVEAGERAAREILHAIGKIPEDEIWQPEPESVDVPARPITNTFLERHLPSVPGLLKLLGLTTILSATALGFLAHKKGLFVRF
Procedure, shortened: (§2)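 Rat brain mitochondrial MAO extract preincubated with inhibitor 15 min at 37 °C in 50 mM potassium phosphate pH 7.4. [14C]phenethylamine added at 10 μM final, then 20 min incubation. Pargyline 2 mM blanks. Stopped with HCl, products extracted into ethyl acetate/toluene and counted radiometrically. Triplicates; IC50 from mean % inhibition vs log concentration.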

[4] = target: T2, Amine oxidase [flavin-containing] B; experiment: Inhibitory activity against rat brain mitochondrial Monoamine oxidase B at 10 uM; procedure, shortened: as §2
[5] = target: T2, Amine oxidase [flavin-containing] B; experiment: Inhibitory activity against rat brain mitochondrial Monoamine oxidase B at 1 uM; procedure, shortened: as §2
[6] = target: T1, Amine oxidase [flavin-containing] A; experiment: Inhibitory concentration against rat brain mitochondrial Monoamine oxidase A at 1 uM; procedure, shortened: as §1
[7] = target: T2, Amine oxidase [flavin-containing] B; experiment: Inhibitory activity against rat brain mitochondrial Monoamine oxidase B at 0.1 uM; procedure, shortened: as §2
[8] = target: T1, Amine oxidase [flavin-containing] A; experiment: Inhibitory concentration against rat brain mitochondrial Monoamine oxidase A at 10 uM; procedure, shortened: as §1
[9] = target: T1, Amine oxidase [flavin-containing] A; experiment: Inhibition of the enzyme Monoamine oxidase A which was not completely reverserved after 24 hr of dialysis after po administration to rat (brain); type: organism-based; conditions: in vivo
[10] = target: T2, Amine oxidase [flavin-containing] B; experiment: Inhibitory activity against rat brain mitochondrial Monoamine oxidase B at < 1 uM; procedure, shortened: as §2

SMILES | IC50 [1] [nM] | Reversible [2] [%] | inhibition at 1 µM [5] [%] | inhibition at 1 µM [6] [%] | other results
CCCOc1ccc2sc3cc(-c4nnc(C)o4)ccc3c(=O)c2c1 | 60 | 10 |  |  | IC50 [3]: 1000 nM
Cc1ccc2c(c1)C(=O)c1ccc(C3=NCCN3)cc1S2(=O)=O | 20 | 26 |  |  | inhibition at 10 µM [4]: 0%
CCc1nnc(-c2ccc3c(c2)S(=O)(=O)c2ccccc2C3=O)o1 | 500 |  | 23 |  | 
CN1CCN=C1c1ccc2c(c1)S(=O)(=O)c1ccccc1C2=O |  |  | 18 | 27 | Inhibition ([5]; 1 µM): 11%
c1cc2c3c([nH]c2cc1C1=NCCN1)CCCC3 |  |  | 9 | 20 | 
O=S1(=O)c2ccccc2-c2cc(-c3nn[nH]n3)ccc21 |  |  | 0 | 9 | 
COc1ccc2c(c1)C(=O)c1ccc(-c3nnn(C)n3)cc1S2(=O)=O | 2 | 29 |  |  | IC50 [3]: 60 nM
CC(C)c1ccc2c(c1)C(=O)c1ccc(-c3nnn(C)n3)cc1S2(=O)=O | 5 | 0 |  |  | inhibition at 0.1 µM [7]: -30%
c1ccc(Cn2c3ccccc3c3cc(C4=NCCN4)ccc32)cc1 |  |  |  |  | inhibition at 10 µM [8]: 20%; inhibition at 10 µM [4]: 61%
Cc1ccc2c(c1)S(=O)(=O)c1cc(C3=NCCN3)ccc1C2=O |  |  | 5 | 53 | 
CCn1nnc(-c2ccc3c(c2)S(=O)(=O)c2ccccc2C3=O)n1 |  |  | 45 | 36 | 
[O-][S+]1c2ccccc2Sc2ccc(C3=NCCN3)cc21 (stereo unspecified) |  |  | 14 | 14 | 
O=c1c2ccccc2sc2cc(C3=NCCN3)ccc12 | 1000 |  | 14 |  | 
O=S1(=O)c2ccccc2Nc2cc(C3=NCCN3)ccc21 |  |  | 12 | 23 | 
O=C1c2ccccc2S(=O)(=O)c2c1cccc2C1=NCCN1 |  |  | -6 | -5 | 
c1ccc2c(c1)Oc1ccc(C3=NCCN3)cc1S2 | 100 | 46 |  |  | IC50 [3]: 10000 nM
Cn1nnc(-c2ccc3c(c2)S(=O)(=O)c2ccccc2C3=O)n1 | 10 | 100 | 10 |  | 
O=S1(=O)c2ccccc2-c2cc(C3=NCCN3)ccc21 |  |  | 16 | 41 | 
CCNc1ccc2c(c1)C(=O)c1ccc(C3=NCCN3)cc1S2(=O)=O | 10 |  | 0 |  | Reversible [9]: 0%
O=C1c2cc(F)ccc2S(=O)(=O)c2cc(C3=NCCN3)ccc21 | 200 | 62 | 12 |  | 
CC1CN=C(c2ccc3c(c2)S(=O)(=O)c2ccccc2C3=O)N1 (stereo unspecified) |  |  |  |  | inhibition at 10 µM [8]: 36%; inhibition at 10 µM [4]: 49%
COc1ccc2c(c1)C(=O)c1ccc(C3=NCCN3)cc1S2(=O)=O | 10 | 5 | 33 |  | 
Cc1nc(-c2ccc3c(c2)S(=O)(=O)c2ccccc2O3)no1 |  |  | 17 | 98 | 

SMILES | IC50 [1] [nM] | Reversible [2] [%] | inhibition at 1 µM [5] [%] | inhibition at 1 µM [6] [%] | other results
O=C1c2cc(N3CCOCC3)ccc2S(=O)(=O)c2cc(C3=NCCN3)ccc21 | 10 |  | 4 |  | 
O=C1c2ccccc2S(=O)(=O)c2cc(C3=NCCCN3)ccc21 |  |  | 5 | 37 | 
COc1nnc(-c2ccc3c(c2)S(=O)(=O)c2ccccc2C3=O)o1 | 80 |  | 14 |  | 
c1cc2c(cc1C1=NCCN1)Sc1cc(C3=NCCN3)ccc1O2 | 1000 |  |  |  | IC50 [3]: 10000 nM
CC(C)c1ccc2sc3cc(-c4nn[nH]n4)ccc3c(=O)c2c1 |  |  | 5 | 24 | 
NCCNc1ccc2c(c1)C(=O)c1ccc(C3=NCCN3)cc1S2(=O)=O | 300 |  | 11 |  | Reversible [9]: 20%
CCn1nnc(-c2ccc3c(=O)c4cc(O)ccc4oc3c2)n1 | 2000 |  |  |  | IC50 [3]: 100 nM
O=S1(=O)c2ccccc2Oc2ccc(C3=NCCN3)cc21 | 40 | 16 |  |  | Inhibition [10]: 59%
O=C1c2ccccc2S(=O)(=O)c2cc(-c3nn[nH]n3)ccc21 [DOXANTRAZOLE] |  |  |  |  | inhibition at 10 µM [8]: 9%; inhibition at 10 µM [4]: 1%
O=C1c2cc(C3=NCCN3)ccc2S(=O)(=O)c2cc(C3=NCCN3)ccc21 |  |  | 3 | 46 | 
O=C1c2ccc(C3=NCCN3)cc2S(=O)(=O)c2cc(C(F)(F)F)ccc21 |  |  | 10 | 12 | 
CNc1ccc2c(c1)C(=O)c1ccc(C3=NCCN3)cc1S2(=O)=O | 23 | 8 |  |  | 
CC(C)c1ccc2c(c1)C(=O)c1ccc(C3=NCCN3)cc1S2(=O)=O | 50 | 40 |  |  | inhibition at 0.1 µM [7]: 0%
COc1ccc2c(c1)C(=O)c1ccc(-c3nnc(C)o3)cc1S2(=O)=O | 1 | 14 |  |  | IC50 [3]: 100 nM
c1ccc2c(c1)Cc1cc(C3=NCCN3)ccc1-2 |  |  | 11 | 59 | 
C=CCNc1ccc2c(c1)C(=O)c1ccc(C3=NCCN3)cc1S2(=O)=O | 9 | 5 | 12 |  | 
O=c1c2ccccc2sc2c(C3=NCCN3)cccc12 |  |  | 10 | 7 | 
O=S1(=O)c2ccccc2C(O)c2ccc(C3=NCCN3)cc21 (stereo unspecified) |  |  | 10 | 20 | 
Cc1ccc(C)c2c1[nH]c1ccc(C3=NCCN3)cc12 |  |  | 10 | 62 | 
Cn1nnc(-c2ccc3c(=O)c4cc(OCCO)ccc4oc3c2)n1 |  |  |  | 64 | Inhibition [10]: 21%
Cc1nc(-c2ccc3c(c2)Sc2ccccc2O3)no1 | 200 |  | 14 |  | 
CCOc1ccc2c(c1)C(=O)c1ccc(C3=NCCN3)cc1S2(=O)=O | 7 | 4 | 12 |  | 
